Laboratory results as given in ChEMBL document CHEMBL1152160, “Synthesis and bioevaluation of hybrid 4-aminoquinoline triazines as a new class of antimalarial agents” (Bioorg Med Chem Lett, 2008).
Values after ≈ are worked out from the molar mass of the structure shown.

Legend:
Plasmodium falciparum = assay: Antimalarial activity after 72hrs against chloroquine-sensitive Plasmodium falciparum 3D7 infected erythrocytes; type: functional, organism-based; settings: 3D7, 72 h
In short: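 Serial dilutions in screening medium, seven concentrations (top 500 ng/mL, or 100 ng/mL for some compounds), duplicate wells. Added 2.5% haematocrit erythrocytes at 0.5% parasitaemia. Uninfected erythrocytes without drug as negative control, CQ as positive control. After 72 h, SYBR Green I in lysis buffer (20 mM tris pH 7.5, 5 mM EDTA, saponin, Triton X-100), 1 h room temperature, fluorescence read.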

[1] = Selectivity index, ratio of IC50 for african green monkey (Cercopithecus aethiops) Vero cells to IC50 for chloroquine-sensitive Plasmodium falciparum 3D7; type: toxicity, cell-based; settings: read-out: Ratio IC50
In short: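 Vero cells at 1 × 10⁴ cells/well were exposed to varying compound concentrations, highest 100 µg/mL, for 72 h. Viability was measured by MTT. Cytotoxic IC50 was taken from non-linear regression of dose–response curves and divided by the 3D7 IC50 to give the index.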

Plasmodium yoelii [2] = assay: Antimalarial activity as reduced parasitaemia after 4 days against Plasmodium yoelii N67 infected Swiss mice (Mus musculus) at 50 mg/kg/day intraperitoneal dose; type: functional, N-67; design: scale not given: the % may be the effect or the level left
In short: (§1)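 Swiss mice (22 ± 2 g), groups of five, inoculated day 0 with P. yoelii N-67-parasitized RBC. Dosed 50 mg/kg/day i.p. once daily, days 0–3, as aqueous suspension with a few drops of Tween 80 in 0.2 mL. Parasitaemia read from thin blood smears on days 4–6. Group mean gave % suppression versus untreated controls. CQ-treated mice as reference.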

Plasmodium yoelii [3] = assay: Antimalarial activity as reduced parasitaemia after 6 days against Plasmodium yoelii N67 infected Swiss mice (Mus musculus) at 50 mg/kg/day intraperitoneal dose; type: functional, N-67; design: scale not given: the % may be the effect or the level left; in short: as §1
Mus musculus = assay: Toxicity to Plasmodium yoelii N-67 infected Swiss mice (Mus musculus) assessed as survival at 50 mg/kg/day, intraperitoneally after 28 days; type: organism-based; design: route intraperitoneal; settings: in vivo, ip, 672 h
In short: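 Swiss mice were infected on day 0 with parasitized RBC of CQ-resistant P. yoelii N-67. Groups of five were dosed intraperitoneally at 50 mg/kg/day, once daily on days 0–3. Compounds were given as aqueous suspensions with a few drops of Tween 80. Survival was followed for 28 days. CQ-treated mice served as reference controls.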

SMILES: Cc1ccccc1Nc1nc(NC2CCCCC2)nc(N2CCN(CCNc3ccnc4cc(Cl)ccc34)CC2)n1
- IC50 (Plasmodium falciparum): 0.194 µg/mL (≈ 0.34 µM)
- selectivity ratio [1]: 29

SMILES: Fc1ccc(Nc2nc(NC3CCCCC3)nc(N3CCN(CCNc4ccnc5cc(Cl)ccc45)CC3)n2)cc1
- IC50 (Plasmodium falciparum): 0.00783 µg/mL (≈ 0.0136 µM)
- selectivity ratio [1]: 262
- Activity (Plasmodium yoelii [2]): 74.81%
- Activity (Plasmodium yoelii [3]): 71.75%

SMILES: Fc1ccccc1Nc1nc(N2CCCCC2)nc(N2CCN(CCNc3ccnc4cc(Cl)ccc34)CC2)n1
- IC50 (Plasmodium falciparum): 0.159 µg/mL (≈ 0.283 µM)
- selectivity ratio [1]: 14.9

SMILES: Clc1ccc2c(NCCN3CCN(c4nc(Nc5ccccc5)nc(N5CCCCC5)n4)CC3)ccnc2c1
- IC50 (Plasmodium falciparum): 0.0178 µg/mL (≈ 0.0328 µM)
- selectivity ratio [1]: 117
- Activity (Plasmodium yoelii [2]): 66.67%
- Activity (Plasmodium yoelii [3]): 55.36%

SMILES: Cc1ccc(Nc2nc(NC3CCCCC3)nc(N3CCN(CCNc4ccnc5cc(Cl)ccc45)CC3)n2)cc1
- IC50 (Plasmodium falciparum): 0.256 µg/mL (≈ 0.447 µM)
- selectivity ratio [1]: 115

SMILES: Clc1ccc2c(NCCN3CCN(c4nc(Nc5ccccc5)nc(NC5CCCCC5)n4)CC3)ccnc2c1
- IC50 (Plasmodium falciparum): 0.0162 µg/mL (≈ 0.0291 µM)
- selectivity ratio [1]: 154
- Activity (Plasmodium yoelii [2]): 86.43%
- Activity (Plasmodium yoelii [3]): 78.73%

SMILES: Clc1ccc2c(NCCN3CCN(c4nc(NC5CCCCC5)nc(N5CCCCC5)n4)CC3)ccnc2c1
- Activity (Mus musculus): Toxic
- IC50 (Plasmodium falciparum): 0.00443 µg/mL (≈ 0.00805 µM)
- selectivity ratio [1]: 481
- Activity (Plasmodium yoelii [2]): 99.9%
- Activity (Plasmodium yoelii [3]): 99.11%

SMILES: Cc1ccc(Nc2nc(Nc3ccc(C)cc3)nc(N3CCN(CCNc4ccnc5cc(Cl)ccc45)CC3)n2)cc1
- IC50 (Plasmodium falciparum): 0.0383 µg/mL (≈ 0.0659 µM)
- selectivity ratio [1]: 155

SMILES: Clc1ccc2c(NCCN3CCN(c4nc(Nc5ccccc5)nc(N5CCOCC5)n4)CC3)ccnc2c1
- IC50 (Plasmodium falciparum): 0.0213 µg/mL (≈ 0.039 µM)
- selectivity ratio [1]: 470

SMILES: Cc1ccc(Nc2nc(N3CCN(CCNc4ccnc5cc(Cl)ccc45)CC3)nc(N3CCN(c4ccccc4)CC3)n2)cc1
- IC50 (Plasmodium falciparum): 0.0646 µg/mL (≈ 0.102 µM)
- selectivity ratio [1]: 52.2

SMILES: Cc1ccccc1Nc1nc(N2CCOCC2)nc(N2CCN(CCNc3ccnc4cc(Cl)ccc34)CC2)n1
- IC50 (Plasmodium falciparum): 0.0192 µg/mL (≈ 0.0342 µM)
- selectivity ratio [1]: 377

SMILES: Cc1ccc(Nc2nc(N3CCOCC3)nc(N3CCN(CCNc4ccnc5cc(Cl)ccc45)CC3)n2)cc1
- IC50 (Plasmodium falciparum): 0.0435 µg/mL (≈ 0.0776 µM)
- selectivity ratio [1]: 512

SMILES: Fc1ccc(Nc2nc(N3CCCCC3)nc(N3CCN(CCNc4ccnc5cc(Cl)ccc45)CC3)n2)cc1
- IC50 (Plasmodium falciparum): 0.00715 µg/mL (≈ 0.0127 µM)
- selectivity ratio [1]: 329
- Activity (Plasmodium yoelii [2]): 99.9%
- Activity (Plasmodium yoelii [3]): 96.51%

SMILES: Cc1ccccc1Nc1nc(Nc2ccccc2C)nc(N2CCN(CCNc3ccnc4cc(Cl)ccc34)CC2)n1
- IC50 (Plasmodium falciparum): 0.186 µg/mL (≈ 0.32 µM)
- selectivity ratio [1]: 75.3

SMILES: CCN1CCN(c2nc(Nc3ccccc3)nc(N3CCN(CCNc4ccnc5cc(Cl)ccc45)CC3)n2)CC1
- IC50 (Plasmodium falciparum): 0.038 µg/mL (≈ 0.0663 µM)
- selectivity ratio [1]: 41.8

SMILES: CCN1CCN(c2nc(Nc3ccc(C)cc3)nc(N3CCN(CCNc4ccnc5cc(Cl)ccc45)CC3)n2)CC1
- IC50 (Plasmodium falciparum): 0.019 µg/mL (≈ 0.0324 µM)
- selectivity ratio [1]: 41

SMILES: Clc1ccc2c(NCCN3CCN(c4nc(Nc5ccccc5)nc(Nc5ccccc5)n4)CC3)ccnc2c1
- IC50 (Plasmodium falciparum): 0.0756 µg/mL (≈ 0.137 µM)
- selectivity ratio [1]: 27.8

SMILES: Clc1ccc2c(NCCN3CCN(c4nc(N5CCCCC5)nc(N5CCCCC5)n4)CC3)ccnc2c1
- IC50 (Plasmodium falciparum): 0.0444 µg/mL (≈ 0.0828 µM)
- selectivity ratio [1]: 53.2

SMILES: O=CN1CCN(c2nc(N3CCOCC3)nc(N3CCN(CCNc4ccnc5cc(Cl)ccc45)CC3)n2)CC1
- IC50 (Plasmodium falciparum): 0.0105 µg/mL (≈ 0.0185 µM)
- selectivity ratio [1]: 4110

SMILES: CCN(CC)CCCC(C)Nc1ccnc2cc(Cl)ccc12 (stereo unspecified) [CHLOROQUINE]
- Activity (Plasmodium yoelii [2]): 99.9%
- Activity (Plasmodium yoelii [3]): 94.26%
